IC50 and MIC data for 23 molecules are collected here from ChEMBL document CHEMBL3593169, “Cytotoxic Homoisoflavones from the Bulbs of Bellevalia eigii” (J Nat Prod, 2015).

Converted amounts (≈) assume the structure as drawn. The source made the active and inactive calls. The calls are words filed in the database; no cut-off is given here.

One test has as its system MDA-MB-435. The test can be described thus: Cytotoxicity against human MDA-MB-435 cells assessed as reduction in cell growth incubated for 72 hrs. Format: functional, cell-based. As to conditions: MDA-MB-435, 72 h. A digest of the protocol: (§1)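 Cells grown in RPMI 1640 with 10% FBS, penicillin and streptomycin at 37 °C, 5% CO2. Log-phase cells trypsinized, washed twice, seeded at about 5,000 per well and left overnight. Compounds in DMSO added for 72 h at 37 °C. Viability read by MTS-type absorbance assay (CellTiter 96 AQueous One). IC50 in μM relative to DMSO control. Vinblastine as positive control.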

The test system of a further test is HT-29. The test can be described thus: Cytotoxicity against human HT-29 cells assessed as reduction in cell growth incubated for 72 hrs. The test is classed as functional, cell-based. Particulars: HT-29, 72 h. A digest of the protocol: as §1
The subject of another test is Staphylococcus aureus. The test can be described thus: Antimicrobial activity against Staphylococcus aureus incubated for 4 days by broth microdilution method. The test is classed as functional. A digest of the protocol:
(§2)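 Broth microdilution in 1/10-strength BHIB+S; 2-fold compound dilution series inoculated with cell suspension. Incubated 4 days; growth scored visually by turbidity. MIC taken as lowest concentration with no turbidity relative to negative control. Each compound run in triplicate.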

In the next test the test system is Escherichia coli. The test can be described thus: Antimicrobial activity against Escherichia coli incubated for 4 days by broth microdilution method. The test is classed as functional. The method in brief: as §2
Test [1] concerns Mycolicibacterium smegmatis. As to the kind of experiment: Antimicrobial activity against Mycobacterium smegmatis incubated for 4 days by broth microdilution method. The test is classed as functional. A digest of the protocol:
as §2

For a further test, the system named is Candida albicans. The test can be described thus: Antimicrobial activity against Candida albicans incubated for 4 days by broth microdilution method. Format: functional. A digest of the protocol:
as §2

The next test relates to Aspergillus niger. The test can be described thus: Antimicrobial activity against Aspergillus niger incubated for 4 days by broth microdilution method. Format: functional. A digest of the protocol: as §2

Regarding `COc1cc(O)c2c(c1O)OC[C@@H](Cc1ccc(O)cc1)C2=O`, the IC50 with MDA-MB-435 and in the test with HT-29 was more than 20 µM throughout. Also, the MIC result (in the test with Staphylococcus aureus; in the test on Escherichia coli; in test [1]; in the test with Candida albicans; in the test on Aspergillus niger) was “inactive” throughout.
Turning to `COc1cc(O)c2c(c1OC)OCCC2=O`, the 50% inhibitory concentration (IC50) in the test with MDA-MB-435 and in the test on HT-29 was more than 20 µM throughout. The MIC entry (in the test with Staphylococcus aureus; in the test with Escherichia coli; in test [1]; in the test on Candida albicans; in the test with Aspergillus niger) was “inactive” each time.
`COc1c(O)cc(O)c2c1OC/C(=C\c1ccc(O)cc1)C2=O`: the IC50 in the test on MDA-MB-435 and with HT-29 was more than 20 µM each time. Further, the minimal inhibitory concentration (MIC) is more than 48 µg/mL in the test on Staphylococcus aureus (96 h); more than 48 µg/mL with Escherichia coli (96 h); 24 µg/mL (≈ 76.4 µM) in test [1] (96 h); more than 48 µg/mL in the test with Candida albicans (96 h); more than 48 µg/mL in the test with Aspergillus niger (96 h).
Regarding `COc1cc(O)c2c(c1OC)OC/C(=C\c1ccc(O)c(O)c1)C2=O`, the concentration for half-maximal inhibition (IC50) with MDA-MB-435 is 4.6 µM; in the test on HT-29, more than 20 µM. Moreover, the minimum inhibitory concentration (MIC) was 93 µg/mL (≈ 270 µM) in the test with Staphylococcus aureus (96 h); more than 93 µg/mL against Escherichia coli (96 h); 47 µg/mL (≈ 137 µM) in test [1] (96 h); more than 93 µg/mL in the test on Candida albicans (96 h); more than 93 µg/mL in the test with Aspergillus niger (96 h).
For `COc1cc2c(cc1O)C[C@]21COc2cc(O)cc(O)c2C1=O`, the IC50 in the test with MDA-MB-435 and with HT-29 was more than 20 µM in each case. The MIC entry (in the test on Staphylococcus aureus; with Escherichia coli; in test [1]; with Candida albicans; in the test on Aspergillus niger) was “inactive” in each case.
For the molecule `COc1ccc(C[C@@H]2COc3cc(O)cc(O)c3C2=O)cc1O`, the IC50 in the test on MDA-MB-435 was 1 µM; in the test with HT-29 it was more than 20 µM. The MIC is more than 138 µg/mL against Staphylococcus aureus (96 h); more than 138 µg/mL in the test with Escherichia coli (96 h); 17 µg/mL (≈ 53.7 µM) in test [1] (96 h); more than 138 µg/mL against Candida albicans (96 h); more than 138 µg/mL against Aspergillus niger (96 h).
With `COc1cc2c(c(O)c1O)C(=O)[C@H](Cc1ccc(O)cc1)CO2`, the IC50 with MDA-MB-435 and in the test with HT-29 was more than 20 µM in each case. Further, the MIC result (in the test with Staphylococcus aureus; with Escherichia coli; in test [1]; in the test on Candida albicans; in the test on Aspergillus niger) was “inactive” in each case.
As to `O=C1/C(=C/c2ccc(O)cc2)COc2cc(O)cc(O)c21`, the IC50 in the test on MDA-MB-435 and with HT-29 was more than 20 µM in each case. The MIC entry (in the test with Staphylococcus aureus; in the test with Escherichia coli; in test [1]; in the test with Candida albicans; in the test with Aspergillus niger) was “inactive” in each case.
For `CC1(C)S[C@@H]2[C@H](NC(=O)[C@H](N)c3ccccc3)C(=O)N2[C@H]1C(=O)O` [AMPICILLIN], the MIC in the test on Escherichia coli (96 h) amounted to 8 µg/mL (≈ 22.9 µM).
For the molecule `COc1ccc(C[C@@H]2COc3c(OC)c(OC)cc(O)c3C2=O)cc1O`, the values for the IC50 in the test on MDA-MB-435 and in the test with HT-29 were 1.1 µM and 17.3 µM, respectively. The MIC result (with Staphylococcus aureus; in the test on Escherichia coli; in test [1]; in the test on Candida albicans; in the test with Aspergillus niger) was “inactive” each time.
In test [1] (96 h), `O=C(O)c1cn(C2CC2)c2cc(N3CCNCC3)c(F)cc2c1=O` [CIPROFLOXACIN] gave an MIC of 2 µg/mL (≈ 6.04 µM).
`COc1cc(O)c2c(c1OC)OC[C@@H](Cc1ccc(O)cc1)C2=O`: the IC50 in the test on MDA-MB-435 and in the test with HT-29 was more than 20 µM throughout. Further, the MIC result (in the test on Staphylococcus aureus; with Escherichia coli; in test [1]; in the test on Candida albicans; in the test on Aspergillus niger) was “inactive” each time.
In the case of `CS/C=C/C(=O)OC[C@H](O)c1ccccc1`, the IC50 in the test on MDA-MB-435 and in the test with HT-29 was more than 20 µM throughout. Further, the MIC entry (in the test with Staphylococcus aureus; in the test with Escherichia coli; in test [1]; with Candida albicans; in the test with Aspergillus niger) was “inactive” each time.
For `O=C1c2c(O)cc(O)cc2OC[C@H]1Cc1ccc(O)c(O)c1`, the IC50 in the test with MDA-MB-435 and with HT-29 was more than 20 µM throughout. The MIC entry (in the test on Staphylococcus aureus; with Escherichia coli; in test [1]; with Candida albicans; in the test on Aspergillus niger) was “inactive” in each case.
Consider `COc1cc(O)c2c(c1)OC[C@@](O)(Cc1ccc(O)cc1)C2=O`, for which the IC50 with MDA-MB-435 and in the test on HT-29 was more than 20 µM each time. The MIC entry (in the test with Staphylococcus aureus; in the test on Escherichia coli; in test [1]; in the test on Candida albicans; in the test with Aspergillus niger) was “inactive” each time.
For `COc1cc(/C=C/C(=O)NCCc2ccc(O)cc2)ccc1O` [N-TRANS-FERULOYL TYRAMINE], the IC50 in the test with MDA-MB-435 and in the test on HT-29 was more than 20 µM throughout. Moreover, the MIC result (in the test on Staphylococcus aureus; with Escherichia coli; in test [1]; in the test with Candida albicans; in the test on Aspergillus niger) was “inactive” each time.
As for `CC[C@]1(O)C[C@@H]2CN(CCc3c([nH]c4ccccc34)[C@@](C(=O)OC)(c3cc4c(cc3OC)N(C)[C@H]3[C@@](O)(C(=O)OC)[C@H](OC(C)=O)[C@]5(CC)C=CCN6CC[C@]43[C@@H]65)C2)C1` [VINBLASTINE], the figures for the IC50 in the test on MDA-MB-435 and with HT-29 were 0.0005 µM and 0.0045 µM, respectively.
For the molecule `COc1cc(O)c2c(c1OC)OC[C@@H](Cc1ccc(O)c(O)c1)C2=O`, the IC50 in the test on MDA-MB-435 and in the test with HT-29 was more than 20 µM in each case. The MIC entry (in the test with Staphylococcus aureus; in the test with Escherichia coli; in test [1]; in the test on Candida albicans; in the test with Aspergillus niger) was “inactive” in each case.
For `COc1c(O)c(O)c2c(c1OC)OC[C@@H](Cc1ccc(O)cc1)C2=O`, the half-maximal inhibitory concentration (IC50) in the test with MDA-MB-435 and in the test on HT-29 was more than 20 µM throughout. The MIC result (in the test on Staphylococcus aureus; in the test on Escherichia coli; in test [1]; with Candida albicans; in the test on Aspergillus niger) was “inactive” throughout.
Regarding `CN[C@H](CC(C)C)C(=O)N[C@H]1C(=O)N[C@@H](CC(N)=O)C(=O)N[C@H]2C(=O)N[C@H]3C(=O)N[C@H](C(=O)N[C@H](C(=O)O)c4cc(O)cc(O)c4-c4cc3ccc4O)[C@H](O)c3ccc(c(Cl)c3)Oc3cc2cc(c3O[C@@H]2O[C@H](CO)[C@@H](O)[C@H](O)[C@H]2O[C@H]2C[C@](C)(N)[C@H](O)[C@H](C)O2)Oc2ccc(cc2Cl)[C@H]1O` [VANCOMYCIN], the MIC with Staphylococcus aureus (96 h) turned out to be 0.25 µg/mL (≈ 0.173 µM).
As for `O=C1c2c(O)cc(O)cc2OC[C@H]1Cc1ccc(O)cc1`, the IC50 with MDA-MB-435 and with HT-29 was more than 20 µM each time. For the same molecule, the MIC was more than 125 µg/mL in the test on Staphylococcus aureus (96 h); more than 125 µg/mL with Escherichia coli (96 h); 63 µg/mL (≈ 220 µM) in test [1] (96 h); more than 125 µg/mL with Candida albicans (96 h); more than 125 µg/mL with Aspergillus niger (96 h).
In the case of `C[C@@H]1[C@H](O)[C@@H](C)/C=C/C=C/C=C/C=C/C=C/C=C/C=C/[C@H](O[C@@H]2O[C@H](C)[C@@H](O)[C@H](N)[C@@H]2O)C[C@@H]2O[C@](O)(C[C@@H](O)C[C@@H](O)[C@H](O)CC[C@@H](O)C[C@@H](O)CC(=O)O[C@H]1C)C[C@H](O)[C@H]2C(=O)O` [AMPHOTERICIN B], the values for the MIC in the test with Candida albicans (96 h) and against Aspergillus niger (96 h) were 16 µg/mL (≈ 17.3 µM) and 31 µg/mL (≈ 33.5 µM), respectively.
As for `COc1cc(O)c2c(c1OC)OC/C(=C\c1ccc(O)cc1)C2=O`, the values for the IC50 in the test with MDA-MB-435 and in the test on HT-29 were 13.2 µM and more than 20 µM, respectively. The MIC entry (in the test on Staphylococcus aureus; in the test on Escherichia coli; in test [1]; in the test with Candida albicans; in the test with Aspergillus niger) was “inactive” each time.
